Measured values published in ChEMBL document CHEMBL3351571, “Peptidomimetics of Arg-Phe-NH2 as small molecule agonists of Mas-related gene C (MrgC) receptors” (Bioorg Med Chem, 2014).
Activity calls are given as the source filed them. No cut-off for these calls is given here. Square brackets hold non-standard residues; d marks the D form. Peptide text beside a SMILES is read from it. dPhe(4-guanidino) = N=C(N)Nc1ccc(C[C@@H](N)C(=O)O)cc1; Phe(4-guanidino) = N=C(N)Nc1ccc(C[C@H](N)C(=O)O)cc1

Tests used:
Assay type in all cases: cell-based
[1] = target: T1, Mas-related G-protein coupled receptor member X1 (Rattus norvegicus, UniProt Q8R4G1); assay: Agonist activity at rat MrgX1 transfected in HEK293 cells by FLIPR assay
T1 sequence (Q8R4G1 whole entry): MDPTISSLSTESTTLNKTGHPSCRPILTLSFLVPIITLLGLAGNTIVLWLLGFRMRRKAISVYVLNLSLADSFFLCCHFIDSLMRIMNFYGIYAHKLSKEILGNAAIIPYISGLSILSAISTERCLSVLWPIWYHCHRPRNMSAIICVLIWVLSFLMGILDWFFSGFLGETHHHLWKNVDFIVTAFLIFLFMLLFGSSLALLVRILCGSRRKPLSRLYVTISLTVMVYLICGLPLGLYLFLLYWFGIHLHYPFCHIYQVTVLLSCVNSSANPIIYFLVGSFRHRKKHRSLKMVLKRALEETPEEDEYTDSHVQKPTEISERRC
Procedure, shortened: (§1)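 Rodent Mrg receptors were transiently transfected into HEK293 or KNRK cells, which were plated at 25,000 cells/well and imaged 2 days later. Cells were loaded with 2 μM Fluo 4AM and 1% Trypan Red in HBSS for 50 min at 37°C, then held 10 min at room temperature.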

[2] = target: T2, Mas-related G-protein coupled receptor member X1 (Homo sapiens, UniProt Q96LB2); assay: Agonist activity at human MrgX1 transfected in HEK293 cells by FLIPR assay
Procedure, shortened: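 Human MrgX1 stably expressed in HEK293 cells, plated at 25,000 cells/well 2 days before imaging. Cells loaded with 2 μM Fluo 4AM plus 1% Trypan Red in HBSS for 50 min at 37°C, then equilibrated 10 min at room temperature. Serial dilutions in HBSS added alongside BAM 8-22 (positive) and HBSS (negative) controls.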

[3] = target: T3, Mas-related G-protein coupled receptor member X1 (Mus musculus, UniProt Q8CIP3); assay: Agonist activity at mouse MrgC11 transfected in HEK293 cells by FLIPR assay; procedure, shortened: as §1
T3 sequence (Q8CIP3 whole entry): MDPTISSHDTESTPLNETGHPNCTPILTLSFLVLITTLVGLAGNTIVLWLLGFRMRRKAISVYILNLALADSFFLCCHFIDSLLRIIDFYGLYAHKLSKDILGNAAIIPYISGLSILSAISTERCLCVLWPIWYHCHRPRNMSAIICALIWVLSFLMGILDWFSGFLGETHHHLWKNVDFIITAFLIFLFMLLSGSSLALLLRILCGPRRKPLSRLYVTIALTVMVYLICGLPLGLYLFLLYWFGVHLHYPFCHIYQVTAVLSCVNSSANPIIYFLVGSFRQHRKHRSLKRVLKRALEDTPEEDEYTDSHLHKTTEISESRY

[4] = target: T2, Mas-related G-protein coupled receptor member X1; assay: Antagonist activity at human MrgX1 transfected in HEK293 cells at 200 uM by FLIPR assay

T2 sequence (Q96LB2 whole entry): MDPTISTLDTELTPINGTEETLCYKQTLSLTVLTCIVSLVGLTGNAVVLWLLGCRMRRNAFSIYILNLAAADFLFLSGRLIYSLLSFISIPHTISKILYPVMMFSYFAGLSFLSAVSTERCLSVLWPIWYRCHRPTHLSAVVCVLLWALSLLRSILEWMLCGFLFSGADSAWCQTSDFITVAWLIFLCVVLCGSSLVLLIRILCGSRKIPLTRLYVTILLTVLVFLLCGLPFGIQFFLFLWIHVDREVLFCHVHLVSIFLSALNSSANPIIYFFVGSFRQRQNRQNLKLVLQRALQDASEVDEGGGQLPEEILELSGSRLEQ

SMILES: COc1ccc(-c2ccc(C(=O)Nc3cccc(Cn4ncc(N5CCNCC5)cc4=O)c3C)cc2)cn1
- EC50 [1]: > 2 µM
- EC50 [2]: 0.0251 µM
- EC50 [3]: > 2 µM

SMILES: N=C(N)Nc1ccc(C[C@H](N)C(=O)N[C@@H](Cc2ccccc2)C(N)=O)cc1 (H-[Phe(4-guanidino)]-Phe-NH2)
- EC50 [1]: 50.1 µM
- EC50 [2]: > 100 µM
- EC50 [3]: 15.8 µM

SMILES: N=C(N)N1CCC(C(N)C(=O)N[C@@H](Cc2ccccc2)C(N)=O)CC1 (some centres undefined)
- EC50 [1]: 3.98 µM
- EC50 [2]: > 100 µM
- EC50 [3]: 0.794 µM

SMILES: N=C(N)N[C@@H]1CN[C@H](C(=O)N[C@@H](Cc2ccccc2)C(N)=O)C1
- EC50 [1]: > 100 µM
- EC50 [2]: > 100 µM
- EC50 [3]: 7.94 µM

SMILES: N=C(N)NC[C@@H]1CN[C@H](C(=O)N[C@@H](Cc2ccccc2)C(N)=O)C1
- EC50 [1]: > 100 µM
- EC50 [2]: > 100 µM
- EC50 [3]: 0.501 µM

SMILES: N=C(N)Nc1ccc(C[C@@H](N)C(=O)N[C@@H](Cc2ccccc2)C(N)=O)cc1 (H-[dPhe(4-guanidino)]-Phe-NH2)
- EC50 [1]: 0.631 µM
- EC50 [2]: > 100 µM
- EC50 [3]: 1.26 µM
- Activity [4]: inactive
